WT yeast gro inh – growth inhibition of WT yeast, mitochondrial fusion screen | mitochondrial fusion phenotypic screen, WT strain | inhibition, % at 10 µM | 190,000 compounds, 2.1% hits | AID 1362; in the data active means inhibition above about 58%; tested in S. cerevisiae
ROMK mod – modulates human ROMK potassium channel activity; P48048; Tet-inducible ROMK, thallium flux fluorescence; actives lie on both sides; B-score at 10 µM; 130,000 compounds, 2% hits; AID 1918;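 active means signal ratio slope over the read window, or its plate-corrected B-score, at least 3 SD from the plate mean, either direction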;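 further: B-score of the F/F0 ratio slope over 7 to 12 s after thallium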
Diaph inh CS – diaphorase inhibition or chemical oxidation counter-screen; diaphorase resazurin-to-resorufin fluorescence, NADH, 16 min; bacterial (C. kluyveri) enzyme, not human; inhibition, % at 20 µM; 190,000 compounds, 0.69% hits; AID 1217;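 active means primary screen inhibition at 20 µM above a set limit, cut at about 50% in these data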
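System: Bacterial diaphorase enzyme (C. kluyveri) | Incubation: 16-min room-temperature incubation before reading | Benchmarks: No-NADH positive control and DMSO neutral control | Measured by: Resorufin fluorescence 544/590 nm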
Cl transport mod – modulators of human KCC2 chloride dependent transport; 190,000 compounds, 2.2% hits; KCC2 cells, thallium flux FluoZin-2 fluorescence; B-score of Tl+ flux slope (higher = more flux/activation; lower = inhibition) at 10 µM;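 active means thallium flux slope and its plate-corrected score both differing from the plate sample mean at a set confidence after two filtering rounds, in either direction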;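 further: slope of fluorescence scaled to starting intensity during 10 to 20 s after thallium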
Target sequence (Q9H2X9 whole entry, looked up): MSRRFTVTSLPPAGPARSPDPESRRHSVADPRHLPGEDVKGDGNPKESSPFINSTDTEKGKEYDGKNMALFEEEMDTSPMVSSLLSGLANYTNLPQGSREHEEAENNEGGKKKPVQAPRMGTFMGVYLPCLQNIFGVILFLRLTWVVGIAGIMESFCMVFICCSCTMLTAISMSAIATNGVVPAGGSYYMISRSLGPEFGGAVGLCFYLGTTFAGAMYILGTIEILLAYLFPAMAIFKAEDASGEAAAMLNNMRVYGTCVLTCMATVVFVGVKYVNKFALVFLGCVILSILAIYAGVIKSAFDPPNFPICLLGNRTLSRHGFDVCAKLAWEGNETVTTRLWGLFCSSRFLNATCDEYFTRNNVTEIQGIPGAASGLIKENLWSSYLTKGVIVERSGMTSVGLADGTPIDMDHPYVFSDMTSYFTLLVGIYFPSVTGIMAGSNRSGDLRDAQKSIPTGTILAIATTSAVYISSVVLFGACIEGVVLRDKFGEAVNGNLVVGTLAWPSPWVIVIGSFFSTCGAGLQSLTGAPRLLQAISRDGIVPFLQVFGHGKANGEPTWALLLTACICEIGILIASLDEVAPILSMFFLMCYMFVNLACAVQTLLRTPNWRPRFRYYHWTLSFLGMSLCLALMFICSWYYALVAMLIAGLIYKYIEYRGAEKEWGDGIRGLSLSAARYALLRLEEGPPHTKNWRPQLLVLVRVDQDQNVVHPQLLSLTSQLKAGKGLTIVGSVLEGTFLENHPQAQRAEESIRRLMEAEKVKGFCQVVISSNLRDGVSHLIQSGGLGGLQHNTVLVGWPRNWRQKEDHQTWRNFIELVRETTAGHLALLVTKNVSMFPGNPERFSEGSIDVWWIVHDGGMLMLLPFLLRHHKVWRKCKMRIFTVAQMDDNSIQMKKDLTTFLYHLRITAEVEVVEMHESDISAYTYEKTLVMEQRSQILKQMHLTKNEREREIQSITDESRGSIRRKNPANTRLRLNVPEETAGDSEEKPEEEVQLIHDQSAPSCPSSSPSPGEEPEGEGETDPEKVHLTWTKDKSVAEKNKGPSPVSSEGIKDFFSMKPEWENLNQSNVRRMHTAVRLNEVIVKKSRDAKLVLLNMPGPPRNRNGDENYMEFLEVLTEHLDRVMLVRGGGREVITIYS
L major viab – inhibitors of Leishmania major promastigote growth | Leishmania major promastigotes, resazurin fluorescence viability | inhibition, % at 10 µM | 200,000 compounds, 9% hits | AID 1063; in the data active means inhibition above about 50%;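 further: promastigotes grown with compound for 44 hours at 28 °C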
Diaphorase act – counter-screen for diaphorase-based assays: diaphorase activators and chemical reducers | Diaphorase/resazurin coupled assay, resorufin fluorescence, 16 min; stronger effect = higher value; 1 = vehicle wells, 0 = NADH-free wells | activation factor at 20 µM | 190,000 compounds, 0.005% hits | AID 1229;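 active means diaphorase activity raised at least twofold by the compound at 20 µM; inactive means activation factor below 2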
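Material: Purified diaphorase enzyme from Clostridium kluyveri | Buffer or medium: 50 mM HEPES pH 7.4 with 4.542 mM MgCl2, 0.005% Tween 20 | Times: 16 min enzyme reaction, ambient temperature | Signal: Red resorufin fluorescence at 544/590 nm excitation/emission | Measure: Increased resorufin signal from activators or reducing compounds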
A number is an active result. This is a sample that favours compounds with a hit; in the whole collection about 12% have one here.

`NNC(=O)CNC(c1ccccc1)c1cc(Br)ccc1NC(=O)c1ccccc1Br` (stereo not given) gave WT yeast gro inh inactive, Diaph inh CS inactive, Cl transport mod inactive, L major viab inactive and Diaphorase act inactive.
C=CCSc1nnc(-c2cc3c(s2)-c2ccccc2CC3)o1 was read as WT yeast gro inh 65.7, Diaph inh CS inactive, Cl transport mod inactive, L major viab inactive and Diaphorase act inactive.
For COc1ccc(S(=O)(=O)Nc2cc3c4c(oc3c3ccccc23)CC(C)(C)CC4=O)cc1 the results were WT yeast gro inh inactive, Diaph inh CS inactive, Cl transport mod inactive, L major viab 100 and Diaphorase act inactive.
CCCCOc1ccccc1-c1cc(C(=O)O)[nH]n1 was read as WT yeast gro inh inactive, ROMK mod inactive, Diaph inh CS inactive, Cl transport mod inactive, L major viab inactive and Diaphorase act inactive.
Screening CN(C)S(=O)(=O)c1cccc(NC(=O)COc2nc3ccccc3nc2N2CCOCC2)c1 returned WT yeast gro inh inactive, Diaph inh CS inactive, Cl transport mod inactive, L major viab 55.6 and Diaphorase act inactive.
For C=CCN(CC=C)c1nc2ccccc2nc1C(C#N)C(=O)OCCOC (stereo not given) the results were WT yeast gro inh 59, Diaph inh CS inactive, Cl transport mod inactive, L major viab inactive and Diaphorase act inactive.
CCc1nnc(NC(=O)CSc2ccc(-c3ccc(C)cc3)nn2)s1 was read as WT yeast gro inh inactive, ROMK mod inactive, Diaph inh CS inactive, Cl transport mod inactive, L major viab inactive and Diaphorase act inactive.
COCCSc1ccccc1C(=O)Nc1cc(C)ccn1 was read as WT yeast gro inh inactive, ROMK mod inactive, Diaph inh CS inactive, Cl transport mod inactive, L major viab inactive and Diaphorase act inactive.
Screening CCCOC(=O)c1ccc(NC(=O)C(=O)NCC2CCCO2)cc1 (stereo not given) returned WT yeast gro inh inactive, ROMK mod inactive, Diaph inh CS inactive, Cl transport mod inactive, L major viab 55.5 and Diaphorase act inactive.
`COc1ccc(-c2nnc(NC(=O)c3ccc(S(=O)(=O)N4CCc5ccccc5C4)cc3)o2)cc1` gave WT yeast gro inh inactive, ROMK mod inactive, Diaph inh CS inactive, L major viab 99 and Diaphorase act inactive.
`CC1CCN(CCOCCOc2ccc(Br)cc2Cl)CC1` gave WT yeast gro inh inactive, ROMK mod inactive, Diaph inh CS inactive, Cl transport mod inactive, L major viab 98.9 and Diaphorase act inactive.
Screening O=C(CN1CCN(S(=O)(=O)c2ccccc2F)CC1)Nc1ccccc1C(=O)c1ccccc1 returned WT yeast gro inh inactive, ROMK mod inactive, Diaph inh CS inactive, Cl transport mod inactive, L major viab inactive and Diaphorase act inactive.
CCN(CC(=O)NC(C)(C)C)C(=O)C(c1ccccc1)c1ccccc1 was read as WT yeast gro inh inactive, ROMK mod inactive, Diaph inh CS inactive, Cl transport mod inactive, L major viab inactive and Diaphorase act inactive.
`CC(C)(C)NC(=S)NCc1ccco1` gave WT yeast gro inh inactive, Diaph inh CS inactive, Cl transport mod inactive, L major viab inactive and Diaphorase act inactive.
Screening COc1ccccc1NC(=O)CNC(=O)c1ccccc1 returned WT yeast gro inh inactive, Diaph inh CS inactive, Cl transport mod inactive, L major viab inactive and Diaphorase act inactive.
Screening CC(=O)Nc1ccc(S(=O)(=O)Nc2nc3ccccc3nc2N2CCc3ccccc3C2)cc1 returned WT yeast gro inh inactive, ROMK mod inactive, Diaph inh CS inactive, Cl transport mod inactive, L major viab 85.0 and Diaphorase act inactive.
Nc1nc(CN2CCN(Cc3ccc4c(c3)OCO4)CC2)nc(Nc2ccccc2)n1 was read as WT yeast gro inh inactive, Diaph inh CS inactive, Cl transport mod inactive, L major viab 72 and Diaphorase act inactive.
`COc1ccc(OC)c(-c2c3cc(O)c(=O)cc-3oc3cc(O)c(O)cc23)c1` gave WT yeast gro inh 58, Diaph inh CS 88, Cl transport mod inactive, L major viab inactive and Diaphorase act inactive.
`COc1ccc(C(C(=O)NC2CCCCC2)N(C(=O)Cc2c[nH]c3ccccc23)c2ccccc2C)cc1OC` (stereo not given) gave WT yeast gro inh inactive, ROMK mod inactive, Diaph inh CS inactive, Cl transport mod inactive, L major viab 95 and Diaphorase act inactive.
`CCCc1nc(NCC2CCCO2)c2nnn(Cc3ccccc3)c2n1` (stereo not given) gave WT yeast gro inh inactive, Diaph inh CS inactive, Cl transport mod inactive, L major viab inactive and Diaphorase act inactive.
Screening CCOc1ccc(CN2CCN(Cc3cc4ccccc4[nH]3)CC2CCO)cc1 (stereo not given) returned WT yeast gro inh inactive, ROMK mod inactive, Diaph inh CS inactive, Cl transport mod inactive, L major viab 79 and Diaphorase act inactive.
Screening CCOc1ccc(CN2CCN(Cc3cnc(-c4ccccc4)s3)CC2CCO)cc1 (stereo not given) returned WT yeast gro inh inactive, Diaph inh CS inactive, Cl transport mod inactive, L major viab 86 and Diaphorase act inactive.
Screening CN1CCN(NC(=S)NC2CCCCC2)CC1 returned WT yeast gro inh inactive, Diaph inh CS inactive, Cl transport mod inactive, L major viab inactive and Diaphorase act inactive.
Screening COC(=O)c1ccccc1NC(=S)NC(=O)c1ccccc1 returned WT yeast gro inh inactive, Diaph inh CS inactive, L major viab inactive and Diaphorase act inactive.
Screening CCOc1cc(C(=O)Nc2nnc(CC)s2)ccc1OCC(=O)N1CCOCC1 returned WT yeast gro inh inactive, Diaph inh CS inactive, Cl transport mod inactive, L major viab inactive and Diaphorase act inactive.
For COc1ccc(C2NCCc3c2[nH]c2ccccc32)cc1CSc1nc2ccccc2s1 (stereo not given) the results were WT yeast gro inh inactive, ROMK mod inactive, Diaph inh CS inactive, Cl transport mod inactive, L major viab 60.4 and Diaphorase act inactive.
For Cc1cc(NC(=O)NC2CC(=O)N(c3ccc4c(c3)OCCO4)C2)no1 (stereo not given) the results were WT yeast gro inh inactive, ROMK mod inactive, Diaph inh CS inactive, Cl transport mod inactive, L major viab inactive and Diaphorase act inactive.
O=c1cc(-c2cccc(Br)c2)oc2cccc(O)c12 was read as Cl transport mod inactive.
`CCOC(=O)c1c(NC(=O)CN2CCCc3ccccc32)sc(C)c1C` gave WT yeast gro inh inactive, ROMK mod inactive, Diaph inh CS inactive, Cl transport mod inactive, L major viab inactive and Diaphorase act inactive.
For CCOc1ccc(C(=O)NC(=S)Nc2ccccc2N2CCCCC2)cc1[N+](=O)[O-] the results were WT yeast gro inh inactive, ROMK mod inactive, Diaph inh CS inactive, Cl transport mod inactive, L major viab 95 and Diaphorase act inactive.
For Cc1nc([N+](=O)[O-])c(Br)n1CC(=O)c1ccc2ccccc2c1 the results were WT yeast gro inh inactive, ROMK mod inactive, Diaph inh CS inactive, Cl transport mod inactive, L major viab 100 and Diaphorase act inactive.
`Cc1cccc(C)c1NC(=O)C(NC(=O)c1ccccn1)c1ccccc1[N+](=O)[O-]` (stereo not given) gave WT yeast gro inh inactive, Diaph inh CS inactive, Cl transport mod inactive, L major viab inactive and Diaphorase act inactive.
